From ChEMBL document CHEMBL4513216, “Probing the Open Global Health Chemical Diversity Library for Multistage-Active Starting Points for Next-Generation Antimalarials” (ACS Infect Dis, 2020)

Test: Toxicity liver stage against HepG2, at 10uM
Assay type: cell-based
Parameters: test concentration 10 uM, cell line HepG2-A16-CD81EGFP
Conditions: human, HepG2-A16-CD81EGFP cells; read-out: INHIBITION
Outline: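 Uninfected HepG2-A16-CD81EGFP cells, 3 × 10^3 per well, 1536-well, plated on prespotted compound at 10 μM final, parasite-free screening media added to match infected plates; puromycin 10 μM positive, DMSO 0.5% negative; run in parallel with 48 h PbLuc assay at 37 °C, 5% CO2; viability by CellTiter-Glo luminescence, normalized to controls.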

| SMILES | cytotoxicity at 10 µM [%] |
| --- | --- |
| O=c1c2c(ncn1CCO)nc1n2CCC1 | -11.3 |
| c1ccc(CN2CCC3(CC2)Nc2ccccc2CO3)cc1 | -0.719 |
| COCCN(CC1CCCN(C2Cc3ccccc3C2)C1)C(=O)CSC (configuration not stated) | -1.66 |
| Cc1ccccc1C(O)c1ccncc1 (configuration not stated) | -4.84 |
| COCc1cc(CC2(NC3CCCCC3)COC2)no1 | 0.66 |
| Cn1cc(NC(=O)CNC(=O)N2CCN(c3cccc(Cl)c3)CC2)cn1 | 2.93 |
| O=C(COc1coc(CN2CCOCC2)cc1=O)Nc1ccc(Cl)cc1 | -6.51 |
| COCCn1/c(=N\C(=O)CN(C)S(C)(=O)=O)sc2cc(OC)ccc21 | -7.93 |
| Cc1ccc(C)c(C(=O)NCC(c2cccn2C)N2CCCCCC2)c1 (configuration not stated) | 5.64 |
| NC(=O)C1CCN(c2nc3nccc(-c4ccccn4)c3c(=O)[nH]2)CC1 | -9.24 |
| c1cncc(COCC2CN(Cc3ccco3)Cc3ccnn3C2)c1 (configuration not stated) | -14.4 |
| CO[C@H]1CCN(c2ccc(C)nn2)[C@H]1Cc1cnn(C)c1 | -12.7 |
| CSc1ncn(-c2nc(NC3CC3)nc(N(C)C)n2)n1 | -6.75 |
| CCOCCCNC(=O)c1nn(CC)cc1Br | 1.77 |
| Cc1nc(NCc2cccnc2)c2c(n1)c(C)nn2C | -3.42 |
| CN(C)c1ccc(C2CCN(c3cnccn3)CC2)nc1 | -11.2 |
| CN(C)Cc1cnc(C2CCN(C(=O)c3cc(F)cc(F)c3)C2)[nH]1 (configuration not stated) | 2.5 |
| Cn1c(=O)[nH]c(=O)c2c1nc1n2CC(c2ccc(Br)cc2)O1 (configuration not stated) | -1.41 |
| Cc1ccc2nc(CN(C)Cc3ccc(C)o3)cc(=O)n2c1 | -3.02 |
| Cc1ccc(C(=O)NS(=O)(=O)Cc2ccccc2)cc1S(C)(=O)=O | 3.09 |
| CS(=O)(=O)c1cc(NC(=O)COc2ccccc2F)cc(C(=O)O)c1 | -9.24 |
| Cc1nnc2n1CC(CNCc1nc(-c3cccs3)no1)CC2 (configuration not stated) | 10.1 |
| CC1(C)CN(C(=O)CCc2nc(-c3ccncc3)no2)CCO1 | -3.16 |

| SMILES | cytotoxicity at 10 µM [%] |
| --- | --- |
| COc1ccccc1CNCCc1cccc(C(N)=O)c1 | 3.65 |
| COc1ccc(C(O)CNC(=O)Cn2ccc(=O)n(C)c2=O)cc1 (configuration not stated) | 6.45 |
| CCOc1cc(CNc2cc(-c3nc(C)no3)ccn2)ccc1OC | 1.74 |
| COCCNC(=O)c1ccc(NCc2c(C)noc2C)cc1Cl | 0.678 |
| CC(NC(=O)CSCC(N)=O)c1ccc(Oc2ccccc2)cc1 (configuration not stated) | 2.98 |
| Cc1cc(C(=O)NCC(O)c2ccc(Cl)s2)c(C)o1 (configuration not stated) | -6.82 |
| O=C(Cc1ccccc1Br)NCC(=O)Nc1cn[nH]c1 | 7.44 |
| CC(C(=O)NCc1ccco1)N1CCN(Cc2nccn2C)CC1 (configuration not stated) | 7.73 |
| COc1ccc(CNC(=O)NC2CCN(CC3CCCC3)CC2)cn1 | -8.01 |
| Cc1ccc(S(=O)(=O)N2CC[C@@H](O)C2)c(F)c1 | -10.2 |
| CC(C)(C)n1ncc2c(=O)[nH]c(N3CCC4(CCCCC4)C3)nc21 | -7.72 |
| O=C(c1ccc(OCC2CC2)cc1)N1CCOCC1c1ncon1 (configuration not stated) | 1.79 |
| CCc1nc2n(n1)CC(Nc1ccnc(-c3ccccc3)n1)CC2 (configuration not stated) | -11.7 |
| CC(O)(CNS(=O)(=O)Cc1ccon1)c1ccsc1 (configuration not stated) | 2.76 |
| CC(C)C(C)NC(=O)Nc1cccc2c1CCN(S(C)(=O)=O)C2 (configuration not stated) | -11.3 |
| O=C(c1cc2ccccc2c(=O)[nH]1)N1CCN(CCO)CC1 | 4.96 |
| CC(=O)N1CCN(CCNS(=O)(=O)c2cccc(F)c2)CC1 | 6.99 |
| COc1ccc2cccc(CC(=O)NCCc3n[nH]c(=O)[nH]3)c2c1 | -3.59 |
| Cn1ccnc1SCC(=O)NCCC1CCCO1 (configuration not stated) | -2.49 |
| O=C(c1c[nH]c2ncccc12)N(Cc1ccco1)C1CCCC1 | 2.07 |
| CCn1c(C)cc(-c2csc(Cn3ccc(=O)[nH]c3=O)n2)c1C | 10.2 |
| N#CC(NC(=O)CCC1CCC1)c1cnn(-c2ccccc2)c1 (configuration not stated) | -2.65 |
| Cc1nc(-c2ccc(Cl)s2)sc1C(=O)N(C)CC(N)=O | -7.08 |

| SMILES | cytotoxicity at 10 µM [%] |
| --- | --- |
| Cc1nc(S(=O)(=O)CCn2cccn2)n(CC2CCCO2)c1C (configuration not stated) | -4.34 |
| COCC(O)CN(C)C(=O)NC1CCN(S(C)(=O)=O)CC1 (configuration not stated) | -0.778 |
| c1cc(CN2CCCCC2)cc(NCc2cc[nH]n2)c1 | -6.05 |
| CC(=O)c1cccc(NC(=O)CN2CCCCC2C2OCCO2)c1 (configuration not stated) | -10.5 |
| O=C(C1SCCc2sccc21)N1CCN(CCO)CC1 (configuration not stated) | -19.8 |
| CCCn1nc2c(cc1=O)CN(Cc1nc(CCOC)no1)CC2 | -2.7 |
| Cc1ccn(-c2ccccc2NCc2ccccn2)n1 | -9.99 |
| Cc1cc(=O)n2ncnc2n1CC(O)c1ccccc1Cl (configuration not stated) | 1.67 |
| CSc1ccc(NS(=O)(=O)c2cnn(C)c2)cn1 | -4.69 |
| CSCCC(=O)N1CCCC1c1ccsc1 (configuration not stated) | -20.3 |
| CCCc1n[nH]c(C2CN(C(=O)CCCn3cccn3)CCO2)n1 (configuration not stated) | -7.87 |
| Cn1cccc1C(=O)N1C[C@H]2CN(CC3CC3)C(=O)[C@H]2C1 | -103 |
| CN1CCN(S(C)(=O)=O)Cc2cccnc21 | -112 |
| C[C@H]1C[C@H]2CN(C(=O)CC3CC3)CC[C@H]2O1 | -67.8 |
| COCCN1CCN(C(=O)c2ccc(C)cc2OC)[C@H]2CS(=O)(=O)C[C@H]21 | -3.81 |
| CCC1CN(C(=O)c2ccccc2N2CCOCC2)CCN1C(C)C (configuration not stated) | 7.72 |
| Cc1noc(CN2CC=C(c3cnn(C4CCS(=O)(=O)C4)c3)CC2)n1 (configuration not stated) | -0.89 |
| CN(Cc1cc(C2CC2)on1)C(=O)CN1CC(c2ccccc2)CC1=O (configuration not stated) | -6.72 |
| O=S1(=O)COCCN1CCOc1ccccc1 | 5.1 |
| CCCn1cnnc1CN(C)C(=O)C1CCC(=O)N(C2CCCC2)C1 (configuration not stated) | 2.95 |
| CCn1ncnc1CN1CCc2[nH]cnc2C1CCc1ccccc1 (configuration not stated) | 0.0189 |
| COc1ccccc1N1CCN(C(=O)Cn2nc(C)c(C)c2C)C(C)C1 (configuration not stated) | 2.96 |
| Cc1nccn1C1(C(=O)O)CCN(Cc2ccc3occc3c2)CC1 | -1.61 |

| SMILES | cytotoxicity at 10 µM [%] |
| --- | --- |
| OC[C@H]1CCN(Cc2ccc3ccccc3n2)C[C@@H]1O | -6 |
| COCCCN1CC2(CCC1=O)CCN(Cc1cc(C(C)C)no1)CC2 | -2.1 |
| OCCC[C@@H]1CN(c2ncc(Cl)cc2Cl)CC[C@@H]1N1CCOCC1 | 4.24 |
| CC(C)N1CCC(CC(=O)N(C)CC(=O)c2ccc(O)cc2)CC1 | 5.21 |
| O=C1OCCN1CCNCC1(O)CCCN(CCC2CCCCC2)C1=O (configuration not stated) | -0.615 |
| CN1CCCN(C(C(=O)O)c2ccc3c(c2)OCO3)CC1 (configuration not stated) | 1.83 |
| COc1cccc2c1OCC(CNc1cc(N)nc(SC)n1)C2 (configuration not stated) | 3.37 |
| O=C(N1CCCC1)N1CCC(c2nccn2Cc2cscn2)CC1 | 4.8 |
| NC1CCCCN(Cc2ccccc2CS(=O)(=O)c2ccccc2)C1 (configuration not stated) | -20.9 |
| CCS(=O)(=O)CCNc1nc(C2CCCC2)nc2c1cnn2C | 9.35 |
| COc1ccc(OCc2nccc(-c3cc(C(=O)O)ccn3)n2)cc1 | -4.81 |
| CCCN1CCN(C(=O)c2cnc(C)nc2)[C@H]2CS(=O)(=O)C[C@H]21 | 0.0652 |
| CCN1CCCC(c2c(-c3ccccc3)ncn2CC(N)=O)C1 (configuration not stated) | -15.4 |
| c1cc(CNc2ccc(-c3nc(C4CC4)no3)cn2)no1 | 1.79 |
| O=C(NC1CCCN(CCCc2ccccc2)C1)c1ccncc1 (configuration not stated) | 0.524 |
| Cc1cccc(N2CCN(CC(=O)N3CCCC(N(C)C)CC3)CC2)c1 (configuration not stated) | -3.73 |
| COCCNc1nc2c(c(NCc3cnc(C)cn3)n1)CCNCC2 | -0.106 |
| COCCC1(C(=O)O)CCCN(CC(=O)NCCc2ccccc2)C1 (configuration not stated) | 2.66 |
| CN(Cc1ncc[nH]1)S(=O)(=O)c1cccc(C(=O)N2CCOCC2)c1 | -9.5 |
| c1ccc(-c2noc3c2CN(CC2CC2)CC3)cc1 | -13.2 |
| CCc1nnc(CN(C)c2nc(C3CCCC3)nc3c2cnn3C)o1 | -11.3 |
| COc1ccc(CN2CCC(O)CC2)c(OC)c1 | -9.18 |
| Cc1nn(C)c(Cl)c1C1CCCN1C(=O)c1cc(C2CC2)on1 (configuration not stated) | -13.3 |

| SMILES | cytotoxicity at 10 µM [%] |
| --- | --- |
| CC(=O)N1CCN(C(=O)c2cccc(OCc3cscn3)c2)CC1 | -7.57 |
| Cc1cc(C)c(CNC(=O)NCCC2CCCO2)c(=O)[nH]1 (configuration not stated) | -6.33 |
| Cc1noc(C(C)C)c1C(=O)NCC(c1cccs1)N(C)C (configuration not stated) | -14.5 |
| Cc1[nH]ncc1C(=O)N1CCCC1c1noc(C2CC2)n1 (configuration not stated) | -18.1 |
| CC(=O)Nc1nc(C(=O)N2CCCC2c2noc(C3CC3)n2)cs1 (configuration not stated) | -10.5 |
| O=C(c1cnn2cccnc12)N1CCCC(n2ccnc2)C1 (configuration not stated) | -29.7 |
| Cc1nn2cccnc2c1C(=O)N1CCCC(n2ccnc2C)C1 (configuration not stated) | -9.53 |
| CN(Cc1ccccc1)CC(O)Cn1cnc2ccccc2c1=O (configuration not stated) | -5.02 |
| COc1cccc(-n2nnc(C(=O)N3CCCC3)c2C)c1 | -5.41 |
| CN(Cc1ccccc1O)C(=O)NC1CCCN(c2ncccn2)C1 (configuration not stated) | -0.421 |
| O=C(N[C@H]1CN[C@H]2CCCO[C@H]21)c1cscn1 | -13.7 |
| CCC(=O)N1C[C@@H](C(=O)NC)[C@H](c2ccnc(N3CCCC3)n2)C1 | -1.21 |
| Cn1cccc1CN1CCC2(CCCN(C(=O)c3cnccn3)C2)C1 (configuration not stated) | -6.36 |
| c1ccc(Cn2cc3c(n2)C(COCC2CC2)OCC3)nc1 (configuration not stated) | -6.63 |
| Cn1cccc1CN1CCC2(CC1)CN(c1ncccn1)CCO2 | -4 |
| c1cc(CN2CCC3(CC2)COC(COCC2CC2)C3)ccn1 (configuration not stated) | -0.443 |
| Cc1ccccc1C(=O)N1C[C@@H]2COC[C@]2(COCc2cccnc2)C1 | 4.44 |
| O=C(C1CCOC1)N1CCC2(CC1)COCCN(Cc1ccncc1)C2 (configuration not stated) | -86 |
| Cn1cc(CN2CCn3c(CNC(=O)c4cccn4C)cnc3C2)cn1 | -3.47 |
| O=C(NC1CCC1)[C@H]1C[C@H]2CN(C(=O)Nc3ccc(F)cc3)C[C@@H]1O2 | 7.2 |
